Calls of active or inactive are those of the source. No cut-off for these calls is given here.

Assay [1] concerns the target T1, P-selectin/P-selectin glycoprotein ligand 1 (Homo sapiens, UniProt P16109+Q14242).
T1 sequence (Q14242 whole entry): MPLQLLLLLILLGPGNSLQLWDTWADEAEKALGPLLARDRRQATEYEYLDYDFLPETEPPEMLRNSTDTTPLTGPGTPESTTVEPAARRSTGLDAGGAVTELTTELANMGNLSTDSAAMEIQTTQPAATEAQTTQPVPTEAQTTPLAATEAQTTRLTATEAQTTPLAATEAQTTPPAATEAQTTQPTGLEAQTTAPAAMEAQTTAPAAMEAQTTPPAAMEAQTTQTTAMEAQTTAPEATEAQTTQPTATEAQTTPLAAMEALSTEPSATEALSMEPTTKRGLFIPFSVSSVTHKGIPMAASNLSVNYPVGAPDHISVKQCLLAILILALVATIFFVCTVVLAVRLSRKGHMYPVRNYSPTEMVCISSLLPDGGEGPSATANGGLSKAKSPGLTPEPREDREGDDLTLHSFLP
T1 sequence (P16109 whole entry): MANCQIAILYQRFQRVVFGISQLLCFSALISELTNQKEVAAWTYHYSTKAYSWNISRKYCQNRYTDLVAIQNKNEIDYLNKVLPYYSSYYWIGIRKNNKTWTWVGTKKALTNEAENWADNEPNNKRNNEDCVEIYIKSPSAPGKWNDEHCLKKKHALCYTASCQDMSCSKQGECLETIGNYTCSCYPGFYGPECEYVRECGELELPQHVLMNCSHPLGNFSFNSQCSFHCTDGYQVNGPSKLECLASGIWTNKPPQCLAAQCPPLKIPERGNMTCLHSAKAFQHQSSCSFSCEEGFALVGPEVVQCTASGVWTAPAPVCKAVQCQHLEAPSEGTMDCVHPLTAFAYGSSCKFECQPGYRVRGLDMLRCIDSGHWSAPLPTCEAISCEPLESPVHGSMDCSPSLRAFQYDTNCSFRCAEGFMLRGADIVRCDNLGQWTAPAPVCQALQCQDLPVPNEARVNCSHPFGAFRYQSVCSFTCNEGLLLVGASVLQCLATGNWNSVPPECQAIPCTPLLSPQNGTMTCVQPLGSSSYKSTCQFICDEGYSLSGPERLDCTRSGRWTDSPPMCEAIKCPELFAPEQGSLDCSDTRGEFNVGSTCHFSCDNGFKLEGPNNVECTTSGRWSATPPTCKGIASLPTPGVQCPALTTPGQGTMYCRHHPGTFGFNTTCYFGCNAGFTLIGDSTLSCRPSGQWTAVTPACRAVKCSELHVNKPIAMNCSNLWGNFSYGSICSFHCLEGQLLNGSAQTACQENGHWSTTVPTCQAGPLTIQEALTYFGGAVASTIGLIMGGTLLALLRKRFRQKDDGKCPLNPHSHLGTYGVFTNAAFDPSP
Kind of assay: Inhibition of PSEL/PSGL1 (unknown origin) interaction. Format: protein assay. In short, it runs like this:
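Hexasaccharide dilution series mixed with 50 nM PSEL and passed over a PSGL1-Fc-coated SPR surface. Equilibrium response was measured. IC50 came from nonlinear regression of response vs concentration, and Ki from the Cheng–Prusoff equation.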

The target in assay [2] is T2, Bone morphogenetic protein 2 (Homo sapiens, UniProt P12643).
T2 sequence (P12643 whole entry): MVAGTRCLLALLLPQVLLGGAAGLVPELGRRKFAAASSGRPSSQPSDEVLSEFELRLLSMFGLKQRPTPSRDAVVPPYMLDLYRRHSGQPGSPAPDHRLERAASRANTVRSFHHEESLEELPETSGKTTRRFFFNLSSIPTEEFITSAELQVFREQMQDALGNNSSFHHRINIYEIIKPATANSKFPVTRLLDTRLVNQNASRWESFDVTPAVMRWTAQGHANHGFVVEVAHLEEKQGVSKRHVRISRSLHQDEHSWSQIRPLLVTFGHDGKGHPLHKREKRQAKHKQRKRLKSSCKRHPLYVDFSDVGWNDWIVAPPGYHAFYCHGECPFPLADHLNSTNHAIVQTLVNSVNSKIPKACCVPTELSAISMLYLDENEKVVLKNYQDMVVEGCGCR
Kind of assay: Binding affinity to human recombinant BMP2 by surface plasmon resonance assay. In short, it runs like this:
(§1)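 Biotinylated low-molecular-weight heparin was captured on a neutravidin surface. Protein at varying concentrations was mixed with a hexasaccharide dilution series and injected. Free protein was read from a quadratic slope-vs-concentration standard curve. KD = [P_free][H_total]/[P_bound], averaged over three hexasaccharide concentrations.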

Assay [3] deals with T3, Fibroblast growth factor 2 (Homo sapiens, UniProt P09038). Nature of the assay: Binding affinity to human recombinant FGF2 by surface plasmon resonance assay. The essentials:
as §1

The target in assay [4] is T4, Bone morphogenetic protein 4 (Homo sapiens, UniProt P12644).
T4 sequence (P12644 whole entry): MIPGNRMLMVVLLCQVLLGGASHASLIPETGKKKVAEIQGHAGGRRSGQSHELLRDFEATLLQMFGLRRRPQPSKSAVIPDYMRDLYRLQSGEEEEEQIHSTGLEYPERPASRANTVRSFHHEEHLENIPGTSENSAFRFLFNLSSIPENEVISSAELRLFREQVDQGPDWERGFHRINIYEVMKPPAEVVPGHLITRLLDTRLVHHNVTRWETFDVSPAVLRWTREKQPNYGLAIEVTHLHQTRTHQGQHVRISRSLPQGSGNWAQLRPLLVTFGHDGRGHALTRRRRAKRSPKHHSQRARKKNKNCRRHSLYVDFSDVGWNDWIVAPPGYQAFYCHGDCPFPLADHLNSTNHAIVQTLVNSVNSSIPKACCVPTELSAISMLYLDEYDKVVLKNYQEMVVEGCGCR
Nature of the assay: Binding affinity to human recombinant BMP4 by surface plasmon resonance assay. The essentials: as §1
(In SPR one partner is held on a chip, and binding of the other changes the refractive index at the surface.)

Assay [5] concerns the target T5, C-X-C motif chemokine 2 (Homo sapiens, UniProt P19875).
T5 sequence (P19875 whole entry): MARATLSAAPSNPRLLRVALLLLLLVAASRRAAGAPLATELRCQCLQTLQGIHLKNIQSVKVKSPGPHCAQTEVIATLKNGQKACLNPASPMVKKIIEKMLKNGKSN
Nature of the assay: Binding affinity to human recombinant CXCL2 by surface plasmon resonance assay. In short, it runs like this: as §1

Assay [6] addresses T6, Vascular endothelial growth factor A, long form (Homo sapiens, UniProt P15692).
T6 sequence (P15692 whole entry): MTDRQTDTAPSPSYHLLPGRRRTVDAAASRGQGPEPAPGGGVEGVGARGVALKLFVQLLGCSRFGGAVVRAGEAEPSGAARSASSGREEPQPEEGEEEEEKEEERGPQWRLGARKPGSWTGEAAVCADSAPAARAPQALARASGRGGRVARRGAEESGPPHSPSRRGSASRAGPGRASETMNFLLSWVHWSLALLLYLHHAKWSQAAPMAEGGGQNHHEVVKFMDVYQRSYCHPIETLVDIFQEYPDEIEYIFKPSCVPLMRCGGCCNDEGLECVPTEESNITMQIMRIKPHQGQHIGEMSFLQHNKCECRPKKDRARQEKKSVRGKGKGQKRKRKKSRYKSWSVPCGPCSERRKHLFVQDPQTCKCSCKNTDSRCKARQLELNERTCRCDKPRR
Kind of assay: Binding affinity to human recombinant VEGF165 by surface plasmon resonance assay. In short, it runs like this:
as §1

Assay [7] has as its target T3, Fibroblast growth factor 2. Kind of assay: Binding affinity to human recombinant FGF2 at 780 uM by STD-NMR analysis.
The target of assay [8] is Bone morphogenetic protein 6 (Homo sapiens, UniProt P22004). Nature of the assay: Binding affinity to human recombinant BMP6 by surface plasmon resonance assay. The essentials: as §1
Bone morphogenetic protein 6, sequence (P22004 375-513 limits assumed): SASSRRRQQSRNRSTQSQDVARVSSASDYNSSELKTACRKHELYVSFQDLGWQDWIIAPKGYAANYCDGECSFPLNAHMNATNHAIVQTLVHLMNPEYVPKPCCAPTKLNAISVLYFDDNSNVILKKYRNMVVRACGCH

T3 sequence (P09038 143-288 limits assumed): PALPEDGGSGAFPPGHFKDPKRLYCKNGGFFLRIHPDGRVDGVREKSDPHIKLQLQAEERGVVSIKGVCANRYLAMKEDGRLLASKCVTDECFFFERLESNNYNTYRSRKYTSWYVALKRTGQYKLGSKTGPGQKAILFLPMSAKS

Regarding `CCCCCO[C@H]1O[C@H](COS(=O)(=O)O)[C@@H](O[C@@H]2O[C@@H](C(=O)O)[C@@H](O[C@H]3O[C@H](COS(=O)(=O)O)[C@@H](O[C@@H]4O[C@@H](C(=O)O)[C@@H](O[C@H]5O[C@H](COS(=O)(=O)O)[C@@H](O[C@@H]6O[C@@H](C(=O)O)[C@@H](O)[C@H](O)[C@H]6OS(=O)(=O)O)[C@H](O)[C@H]5NC(C)=O)[C@H](O)[C@H]4OS(=O)(=O)O)[C@H](O)[C@H]3NC(C)=O)[C@H](O)[C@H]2OS(=O)(=O)O)[C@H](O)[C@H]1NC(C)=O`, the Ki (in general, a measure of affinity in units of concentration, obtained from inhibition or displacement) in assay [1] was determined as 250 µM. Moreover, the Kd (as a rule, a measure of binding affinity in units of concentration) in assay [2] stood at 24 µM; in assay [3], 25000 µM; in assay [4], 250000 µM; in assay [5], 250000 µM; in assay [6], 66 µM; in assay [8] it was 250000 µM. For the same compound, in assay [7], the outcome was Active.

Consider `NCCCCCO[C@H]1O[C@H](CO)[C@@H](O[C@@H]2O[C@@H](C(=O)O)[C@@H](O[C@H]3O[C@H](CO)[C@@H](O[C@@H]4O[C@@H](C(=O)O)[C@@H](O[C@H]5O[C@H](CO)[C@@H](O[C@@H]6O[C@@H](C(=O)O)[C@@H](O)[C@H](O)[C@H]6OS(=O)(=O)O)[C@H](O)[C@H]5NS(=O)(=O)O)[C@H](O)[C@H]4OS(=O)(=O)O)[C@H](O)[C@H]3NS(=O)(=O)O)[C@H](O)[C@H]2OS(=O)(=O)O)[C@H](O)[C@H]1NS(=O)(=O)O`, for which the Ki in assay [1] was 358 µM. Besides, the Kd is 46 µM in assay [2]; 1 µM in assay [3]; 250000 µM in assay [4]; 250000 µM in assay [5]; 86 µM in assay [6]; 250000 µM in assay [8]. Further, the outcome in assay [7] was Active.

In assay [1], `CCCCCO[C@H]1O[C@H](COS(=O)(=O)O)[C@@H](O[C@@H]2O[C@@H](C(=O)O)[C@@H](O[C@H]3O[C@H](COS(=O)(=O)O)[C@@H](O[C@@H]4O[C@@H](C(=O)O)[C@@H](O[C@H]5O[C@H](COS(=O)(=O)O)[C@@H](O[C@@H]6O[C@@H](C(=O)O)[C@@H](O)[C@H](O)[C@H]6OS(=O)(=O)O)[C@H](O)[C@H]5NC(C)=O)[C@H](O)[C@H]4OS(=O)(=O)O)[C@H](O)[C@H]3NS(=O)(=O)O)[C@H](O)[C@H]2O)[C@H](O)[C@H]1NC(C)=O` showed a Ki of 96 µM. Moreover, the equilibrium dissociation constant (Kd) in assay [2] amounted to 34 µM; in assay [3], 25000 µM; in assay [4] it was 250000 µM; in assay [5], 250000 µM; in assay [6] it was 14 µM; in assay [8], 9 µM. The result in assay [7] was Active.

Values taken from ChEMBL document CHEMBL3286317, “Synthesis and biological evaluation of a unique heparin mimetic hexasaccharide for structure-activity relationship studies” (J Med Chem, 2014).
